ChEMBL document CHEMBL4513216, “Probing the Open Global Health Chemical Diversity Library for Multistage-Active Starting Points for Next-Generation Antimalarials” (ACS Infect Dis, 2020)

Assay: Toxicity liver stage against HepG2, at 10uM
Type: cell-based
Design: test concentration 10 uM, cell line HepG2-A16-CD81EGFP
Details: human, HepG2-A16-CD81EGFP cells; read-out: INHIBITION
Method in brief: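 Uninfected HepG2-A16-CD81EGFP cells, 3 × 10^3 per well, 1536-well, plated on prespotted compound at 10 μM final, parasite-free screening media added to match infected plates; puromycin 10 μM positive, DMSO 0.5% negative; run in parallel with 48 h PbLuc assay at 37 °C, 5% CO2; viability by CellTiter-Glo luminescence, normalized to controls.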

Row | SMILES | cytotoxicity at 10 µM
1 | CCn1cnnc1CNc1nc(C)nc2scc(CC(C)C)c12 | -3.17%
2 | O=C1CO[C@H]2CN(Cc3c[nH]c4ccccc34)C[C@H]2N1 | 1.61%
3 | CN(C)[C@@H]1CO[C@H](CNC(=O)c2cccs2)[C@H]1O | -1.37%
4 | CC(C)(C)c1cc(C[C@H]2CNCC[C@H]2CC(=O)Nc2ccccc2)no1 | -2.4%
5 | CCN1CCN(C(=O)c2cn(Cc3ccccc3)c3ncccc23)CC1 | -1.6%
6 | CCOc1c(C(N)=O)cn(C)c1-c1nc2cc(NC(C)=O)ccc2n1C | -46.9%
7 | CC(C)CSc1ccc(-n2cccn2)nn1 | -218%
8 | CC(C)Cn1nc2ccc(S(=O)(=O)N3CCC(C)CC3)cn2c1=O | 1.67%
9 | O=C(c1cc(C2CC2)on1)N1CCC(Oc2ncccc2Br)CC1 | 3.96%
10 | CN(C)c1cnnc(N2CCN(C(=O)Cc3ccccc3)CC2)c1 | 5.5%
11 | O=C(NCc1cc(C2CC2)n(C2CCCC2)n1)C1CC1 | 2.16%
12 | Cc1oncc1C(=O)N1CC2CC1(C(=O)N(C)C)C2 | -0.95%
13 | O=C(C1CCCO1)N1CCC2(CC1)COCCN2CC1CC1 (stereo unspecified) | 2.79%
14 | COCCN1CCC2(CC1)CC(OCC1CC1)c1ccc(C)cc12 (stereo unspecified) | 15.5%
15 | O=C(NCc1ccccc1)N1Cc2nc(COCC3CC3)oc2C1 | 8.67%
16 | c1ccc(CN2CCC3(COCc4cnc(NCC5CC5)nc43)C2)cc1 (stereo unspecified) | 12.5%
17 | CCN1CC2(CC1=O)CN(Cc1ccoc1)CCN(C(=O)C(C)C)C2 (stereo unspecified) | 9.14%
18 | CN(C)CCNC(=O)c1ccccc1NC(=O)c1cc(Cl)ccc1Cl | -1.02%
19 | Cc1nc(N2CCCC2)nc2c1CCN(C(=O)C1CCCC1)CC2 | -0.265%
20 | CN1CC(Oc2ccccc2)=NC(SCC(=O)Nc2ccc(Cl)cc2)=N1 | -10.2%
21 | Cc1nn(C)c2c(N3CCN(C(=O)C4CC4)CC3)ncnc12 | 9.02%
22 | CCCNC(=O)c1nn(CC)cc1NC(=O)c1cn(C)nc1C | -5.63%
23 | Cc1nn(C)c(C)c1CN(C)C(=O)c1cc(NC(=O)C2CC2)n(C)n1 | 3.38%

Row | SMILES | cytotoxicity at 10 µM
24 | CCOc1cc(C(=O)N2CCN(C)CC2)cc2occc12 | 7%
25 | CCc1c(O)nc2nc(N3CCCC3)nn2c1C | 10%
26 | CS(=O)(=O)c1snnc1C1CCN(Cc2cccc(O)c2)CC1 | -8.91%
27 | Cc1ccc(C(=O)N2CC[C@H](Oc3cccnc3C)[C@@H](O)CC2)s1 | -5.58%
28 | CCCC1c2cccn2CCN1C(=O)c1cc(CC)no1 (stereo unspecified) | -14.9%
29 | CC1(C(=O)N2CCOCC2)CN(Cc2ccccn2)CCO1 (stereo unspecified) | 2.86%
30 | O=S1(=O)NCC2(CCN(Cc3ccncc3)CC2)Oc2ncccc21 | 5.97%
31 | N#CCCn1cnc2c(Br)cc(Br)cc2c1=O | -5.35%
32 | Cc1cc(C2CCCN2C(=O)COc2ccc(CC#N)cc2)no1 (stereo unspecified) | -38.9%
33 | O=C(CSCCN1CCOCC1)N1CCCCCC1 | 10.4%
34 | COc1ccccc1C(C#N)NC(=O)c1cccc2c1oc(=O)n2C (stereo unspecified) | 3.3%
35 | O=C(c1cc(C2CC2)nc2onc(-c3ccccc3)c12)N1CC(O)C1 | -50.5%
36 | COc1ccc2c(c1)CCCN2C(=O)NC1CCCCNC1=O (stereo unspecified) | -139%
37 | Cc1cc(C)c(CNC(=O)NCCCNc2ccccn2)c(=O)[nH]1 | -43%
38 | CS(=O)(=O)c1cccc2c1CCCN2C(=O)Cc1cccc(F)c1 | 8.14%
39 | Cn1ccc(C(=O)Nc2nnc(-c3ccccn3)[nH]2)cc1=O | 6.69%
40 | CC(C)CC(NCc1ccsc1)c1ccccn1 (stereo unspecified) | -2.56%
41 | O=C(NCCCN1CCOCC1)c1ccnc(OCc2ccccc2)c1 | -21.4%
42 | COc1ccc(NC(=O)c2ccco2)c(N2CCN(C(C)=O)CC2)n1 | -10.2%
43 | CCOc1ccccc1N(C)C(=O)c1cscn1 | -0.704%
44 | CC(C)(C)c1noc(OCC(=O)NCC(F)(F)F)n1 | 8.81%
45 | Cc1nc(C(=O)N(C)CC2CC2)nn1-c1ccccc1C(C)C | 5.38%
46 | CCOc1ncccc1C(=O)NCC(O)c1ccc(F)c(F)c1 (stereo unspecified) | 9.45%

Row | SMILES | cytotoxicity at 10 µM
47 | COc1ccc(F)cc1CSCC(=O)N(C)C1CC1 | 0.611%
48 | CC(O)C1CCN(Cc2nccn2CC(F)(F)F)CC1 (stereo unspecified) | 4.29%
49 | CCC(CC)C(CNC(=O)Nc1ccc(OC)cc1)N1CCOCC1 (stereo unspecified) | -2.86%
50 | Cc1cc(CNC(=O)CN2CCN(C(=O)OC(C)(C)C)CC2)ccc1F | -11.2%
51 | CC(C)N(C)C(=O)c1ccc(CNc2ncc(C#N)cc2Cl)cc1 | 15.9%
52 | Cc1cnc(CN(C)C2CCN(Cc3nc4c(F)cccc4[nH]3)C2)o1 (stereo unspecified) | 2.53%
53 | O=C(c1ccc(O)nc1)N1CCN(C(=O)c2ccc(F)cc2F)CC1 | -1.35%
54 | Cc1ccnc(NC(=O)C2CCN(CCCn3ccnc3C)CC2)c1 | -58.2%
55 | Cc1ncsc1C(=O)N1CC(C)Sc2ccccc21 (stereo unspecified) | -0.663%
56 | CC1CN(C(=O)CCc2cc(Br)cs2)CCO1 (stereo unspecified) | -8.48%
57 | CCNC(=O)NC(=O)CNC1(c2noc(C)n2)CCCCC1 | -1.3%
58 | O=C1CO[C@@H]2CN(S(=O)(=O)c3ccccc3F)C[C@H]2N1 | 0.0416%
59 | Cc1nc(CCCNC(=O)C2CC(=O)N(C3CCCC3)C2)sc1C (stereo unspecified) | 3.01%
60 | CCCN1CC(NC(=O)Nc2nc(C)n(C(C)C)n2)CC1=O (stereo unspecified) | -3.04%
61 | Cc1cc(C(=O)N[C@H]2CN(CCO)C[C@@H]2C2CC2)sc1C | 1.18%
62 | O=C(N[C@@H]1CCN(C(=O)c2cc[nH]c2)C[C@H]1O)c1ccccn1 | 5.89%
63 | CCc1cnc(NCC2OCCc3ccccc32)nc1 (stereo unspecified) | -3.6%
64 | Cc1[nH]c2ccc(C#N)cc2c1CCNc1ncnc2c1CCNCC2 | -11.2%
65 | CN(Cc1cc2n(n1)CCNC2)Cc1n[nH]c2c1CCCCC2 | -6.32%
66 | CN(Cc1n[nH]c(=O)n1Cc1ccco1)S(C)(=O)=O | -1.25%
67 | Cc1nc[nH]c1CN1CCC(C2CCN(CCc3ccccc3)C2)CC1 (stereo unspecified) | -3.52%
68 | CN(Cc1cnc(N)nc1)C(=O)C1CCN(C(=O)C2CCCC2)CC1 | -1.42%
69 | COc1ccc(C2(C(=O)NCc3c(C)ncc4c3CCNC4)CC2)cc1 | -50.7%

Row | SMILES | cytotoxicity at 10 µM
70 | COc1ccc([C@@H]2CN(C(=O)CS(C)(=O)=O)C[C@H]2NC(C)=O)cc1 | 0.541%
71 | CSc1nc(C)cc(N2CCC(c3ncc[nH]3)CC2)n1 | -10.6%
72 | Cc1c(-c2n[nH]c3c2CN(CC2CCOC2)CC3)cccc1C(F)(F)F (stereo unspecified) | -43.2%
73 | O=c1[nH]c(-c2ccccc2F)nc2c1CCNC2 | -2.72%
74 | CSCCCN1CCC[C@]2(C(=O)O)CN(c3cnccn3)CC[C@@H]12 | 8.26%
75 | Cc1nc(-c2cccc(N3CCC(N[C@@H]4CCOC4)CC3)c2)cs1 | -8.16%
76 | CN1CCN2CCN(C(=O)c3cc4ncc(CCO)cn4n3)CC2C1 (stereo unspecified) | 6.99%
77 | CN(C)C(=O)c1ccc(C(C(=O)O)N(C)Cc2ccccc2Cl)cc1 (stereo unspecified) | -54.6%
78 | Cc1nn(C)c2nc(NCCOCCO)sc12 | -5%
79 | CCOc1ccccc1C(=O)Nn1c(C)cc(C)cc1=O | -10.9%
80 | c1ccc(-c2nc(CN3CCCC3Cn3cccn3)no2)cc1 (stereo unspecified) | -6.69%
81 | Cc1nccc(-c2cccc(NCC(=O)N3CCNC(=O)C3)c2)n1 | -0.797%
82 | COc1ccc(CN(C)C(=O)NCc2c(C)cc(C)nc2OC)cc1 | -7.11%
83 | CC(O)CN1CCC(CNCc2ccc(OC(F)(F)F)cc2)CC1 (stereo unspecified) | -13.6%
84 | CCOc1cc(C)nc(N2CCN(C(=O)c3cn[nH]c3CC)CC2)n1 | -2%
85 | CCN1CCN(C(C)CNC(=O)Nc2cnn(CC)c2)CC1 (stereo unspecified) | -12.9%
86 | Cc1ccoc1C(=O)NC1CCN(Cc2ccccc2F)CC1 | -14.1%
87 | CCCc1n[nH]c(C2CN(CCS(=O)(=O)CC)CCO2)n1 (stereo unspecified) | -5.83%
88 | CC(NC(=O)NCCCN(C)S(C)(=O)=O)c1ccc(C#N)cc1 (stereo unspecified) | -5.77%
89 | Cc1nnc2n1CCN(CCC(=O)Nc1sccc1C#N)C2 | -2.28%
90 | CC(C)(C)c1nnc(CN2CCCC(c3cc(C(N)=O)[nH]n3)C2)o1 (stereo unspecified) | -7.89%
91 | CCOC1CCCN(C(=O)c2sccc2-n2cnnn2)C1 (stereo unspecified) | 4.39%
92 | Cc1noc(C)c1CNC(=O)N1CCN(Cc2cscn2)CC1 | -6.31%

Row | SMILES | cytotoxicity at 10 µM
93 | Cc1ccc(NC2CCN(C(=O)COc3cccnc3)CC2)nn1 | 1.3%
94 | CCOc1ncccc1C(=O)NCCN(CC)C1CC1 | 4.4%
95 | O=C(c1ccn[nH]1)N1CCCC(n2cncn2)C1 (stereo unspecified) | 1.56%
96 | COc1ccc(C)cc1CC(=O)N1CCN(CC(C)O)CC1 (stereo unspecified) | -8.65%
97 | CCN(Cc1nc2c(cnn2C)c(=O)[nH]1)Cc1cccs1 | 1.49%
98 | O=C1COc2c(cccc2C(=O)N2CCCCC2Cn2cccn2)N1 (stereo unspecified) | 4.07%
99 | COCCNc1ccc(CC2CCCNC2)cn1 (stereo unspecified) | 7.29%
100 | COc1ccc(CNC(Cc2ccsc2)c2ccc(C)cn2)cc1OC (stereo unspecified) | -4.88%
101 | COc1ccc(C(C)NCc2c[nH]nc2C)cc1Br (stereo unspecified) | -5.57%
102 | O=C(NCc1cn2c(n1)CN(Cc1ccncc1)CC2)C1CCC1 | 6.76%
103 | Cc1cccc(CN2CCc3c(CNC(=O)CC#N)nn(C)c3C2)n1 | 4.89%
104 | O=C(NCc1ccco1)[C@H]1C[C@@H]2CCN(c3cccc(F)c3)C[C@H]2O1 | 8.68%
105 | COCCN1C(=O)CCC12CCCN(Cc1ccccc1F)C2 (stereo unspecified) | 3.64%
106 | CN(C)C(=O)[C@@H]1C[C@@H]2[C@@H](CCN2Cc2nccs2)O1 | -1.42%
107 | Cc1ccc(C(=O)N2C[C@H]3CCC[C@@]3(COCc3ccncc3)C2)cn1 | 6.64%
108 | O=C1CC(NCc2cnc(N3CCCC3)nc2)CN1c1ccccc1 (stereo unspecified) | -4.56%
109 | COCC(=O)N1CCCC2(CCN(Cc3cccc(C)n3)C2=O)C1 (stereo unspecified) | -0.559%
110 | O=C1Nc2ccccc2C12CCN(Cc1cccs1)CC2 | -0.184%
111 | COc1ccccc1C(=O)NC(c1ccccn1)C1CCC(CN)CC1 (stereo unspecified) | -12.8%
